Data published in ChEMBL document CHEMBL1129403, “Analogs of 3-hydroxy-1H-1-benzazepine-2,5-dione: structure-activity relationship at N-methyl-D-aspartate receptor glycine sites” (J Med Chem, 1996).
Where “and” joins values, the source holds several entries; their conditions need not be identical. Identical values can stand only once. One block for each molecule: values may come before it.

How the values were obtained:
[1] = molecular target: Glutamate NMDA receptor; test: Inhibition of [3H]5,7-dichlorokynurenic acid(DCKA) binding to N-methyl-d-aspartate receptors(NMDA) of rat brain cortical membranes; format: cell membranes, Membrane
In short: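 [³H]DCKA (15-20 nM) incubated with well-washed rat cortical membranes and nine concentrations (up to 100 µM) in 50 mM HEPES-KOH, pH 7.5, for 30 min on ice. Reaction stopped by filtration and filter-bound radioactivity counted by liquid scintillation. IC50 taken from a sigmoidal fit.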

[2] = system: Mus musculus; test: In vivo potency in mouse maximum electroshock-inducedseizure after i.v. administration; format: functional; conditions: iv
[3] = molecular target: Glutamate NMDA receptor; test: Compound was tested for inhibition of [3H]MK-801 binding to N-methyl-d-aspartate receptors(NMDA) of rat brain cortical membranes.; format: cell membranes, Membrane
In short: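 [³H]MK801 displacement in rat brain cortical membranes, run by a previously described method. Compounds with IC50 < 300 µM were counted as potential NMDA antagonists.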

[4] = molecular target: T1, Glutamate NMDA receptor (Rattus norvegicus) (UniProt P35439+Q00959+Q00960+Q00961+Q62645+Q8VHN2+Q9R1M7); test: Inhibition of NMDA(glycine) receptors was measured in oocytes expressing cloned rat brain receptor subunits (NR1a/2C). Number of cells examined are 2; format: functional, cell-based; conditions: Oocyte
[5] = Ratio of binding affinities of NMDA / AMPA
In short: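 Steady-state selectivity index: Kb AMPA divided by Kb NMDA, with both Kb values taken from oocyte recordings.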

[6] = molecular target: T2, Glutamate receptor ionotropic, AMPA (Rattus norvegicus) (UniProt P19491+P19492+P19493+P19490); test: Inhibition of AMPA(glutamate) preferring non-NMDA receptors was measured in cultured rat cortical neurons. Number of cells examined are 3
[7] = molecular target: T1, Glutamate NMDA receptor (Rattus norvegicus); test: Inhibition of NMDA(glycine) receptors was measured in oocytes expressing cloned rat brain receptor subunits (NR1a/2C). Number of cells examined are 3; format: functional, cell-based; conditions: Oocyte
[8] = molecular target: T2, Glutamate receptor ionotropic, AMPA (Rattus norvegicus); test: Inhibition of AMPA(glutamate) preferring non-NMDA receptors was measured in oocytes expressing rat brain poly(A)+ RNA. Number of cells examined are 4; format: functional, cell-based; conditions: Oocyte
In short: (§1)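 Oocytes injected with rat cerebral cortex poly(A)+ RNA, two-electrode voltage clamp. Currents elicited by 10 µM AMPA. Kb derived from partial concentration-inhibition curves by generalized Cheng-Prusoff, using AMPA EC50 5.89 µM and slope 1.96.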

[9] = molecular target: T1, Glutamate NMDA receptor (Rattus norvegicus); test: Inhibition of NMDA(glycine) receptors was measured in oocytes expressing cloned rat brain receptor subunits (NR1a/2C). Number of cells examined are 7; format: functional, cell-based; conditions: Oocyte
[10] = molecular target: T2, Glutamate receptor ionotropic, AMPA (Rattus norvegicus); test: Inhibition of AMPA(glutamate) preferring non-NMDA receptors was measured in oocytes expressing rat brain poly(A)+ RNA. Number of cells examined are 5; format: functional, cell-based; conditions: Oocyte; in short: as §1
[11] = molecular target: T2, Glutamate receptor ionotropic, AMPA (Rattus norvegicus); test: Inhibition of AMPA(glutamate) preferring non-NMDA receptors was measured in cultured rat cortical neurons. Number of cells examined are 8
[12] = molecular target: T1, Glutamate NMDA receptor (Rattus norvegicus); test: Inhibition of NMDA(glycine) receptors was measured in oocytes expressing cloned rat brain receptor subunits (NR1a/2C). Number of cells examined are 4; format: functional, cell-based; conditions: Oocyte
[13] = molecular target: AMPA receptor (Rattus norvegicus); test: Inhibition of AMPA(glutamate) preferring non-NMDA receptors was measured in oocytes expressing rat brain poly(A)+ RNA. Number of cells examined are 6; conditions: Oocyte
[14] = molecular target: T2, Glutamate receptor ionotropic, AMPA (Rattus norvegicus); test: Inhibition of AMPA(glutamate) preferring non-NMDA receptors was measured in cultured rat cortical neurons. Number of cells examined are 2
[15] = molecular target: T2, Glutamate receptor ionotropic, AMPA (Rattus norvegicus); test: Inhibition of AMPA(glutamate) preferring non-NMDA receptors was measured in oocytes expressing rat brain poly(A)+ RNA. Number of cells examined are 3; format: functional, cell-based; conditions: Oocyte; in short: as §1

IC50 [1]: > 100000 nM
Compound: CC(=O)Nc1ccc2[nH]c(=O)c(O)cc(=O)c2c1

IC50 [1]: 300 nM
Compound: Cc1cc(C)c2c(O)cc(=O)c(=O)[nH]c2c1
ED50 [2]: 3.9 mg/kg

IC50 [3]: > 300000 nM
Compound: Cc1cccc2c(O)cc(=O)c(=O)[nH]c12

IC50 [3]: > 300000 nM
Compound: [N-]=[N+]=Nc1ccc2[nH]c(=O)c(=O)cc(O)c2c1

Kb [4]: > 55000 nM
IC50 [1]: > 100000 nM
Compound: O=c1cc(O)c(=O)c2ccccc2[nH]1

IC50 [3]: > 300000 nM
Compound: Cc1c[nH]c(=O)c(O)cc1=O

IC50 [1]: 5100 nM
Compound: CCc1ccc2c(O)cc(=O)c(=O)[nH]c2c1

IC50 [1]: 13000 nM
Compound: Cc1cccc2[nH]c(=O)c(O)cc(=O)c12

IC50 [3]: > 300000 nM
Compound: O=C(Nc1ccc2[nH]c(=O)c(=O)cc(O)c2c1)C(F)(F)F

IC50 [3]: > 300000 nM
Compound: Cc1ccc(C)c2c(O)cc(=O)c(=O)[nH]c12

IC50 [3]: > 300000 nM
Compound: O=c1ccc(=O)c2ccccc2[nH]1

IC50 [1]: 2200 nM
Compound: Cc1cc2[nH]c(=O)c(O)cc(=O)c2c(C)c1[N+](=O)[O-]

Ratio [5]: 40
IC50 [1]: 130 nM
Kb [6]: 6400 nM
Kb [7]: 250 nM and 470 nM
Kb [8]: 9900 nM
Compound: Cc1ccc2c(O)cc(=O)c(=O)[nH]c2c1

IC50 [3]: > 300000 nM
Compound: O=Nc1c(O)c2ccccc2[nH]c(=O)c1=O

Ratio [5]: 77
Kb [9]: 26 nM
IC50 [1]: 13 nM
Kb [10]: 2000 nM
Kb [11]: 10000 nM
Compound: O=c1cc(O)c2ccc(Cl)cc2[nH]c1=O
ED50 [2]: 13 mg/kg

Kb [12]: 26 nM
Kb [13]: 2700 nM
Ratio [5]: 100
IC50 [1]: 79 nM
Compound: O=c1cc(O)c2ccc(Br)cc2[nH]c1=O

IC50 [1]: 12000 nM
Compound: O=c1cc(O)c2cc([N+](=O)[O-])ccc2[nH]c1=O

Kb [12]: 1300 nM
Ratio [5]: 32
Kb [14]: 65000 nM
IC50 [1]: 830 nM
Kb [15]: 42000 nM
Compound: O=c1cc(O)c2ccccc2[nH]c1=O

IC50 [3]: > 300000 nM
Compound: O=c1cc(O)c2cc(Br)ccc2[nH]c1=O

Kb [12]: 86 nM
Ratio [5]: 44
IC50 [1]: 240 nM
Kb [8]: 3800 nM
Compound: Cc1cc2[nH]c(=O)c(O)cc(=O)c2cc1C
ED50 [2]: 6.3 mg/kg

IC50 [3]: > 300000 nM
Compound: Cc1ccc2[nH]c(=O)c(O)cc(=O)c2c1C

Ratio [5]: 25
IC50 [1]: 490 nM
Kb [7]: 210 nM
Kb [8]: 5300 nM
Compound: O=c1cc(O)c2ccc(F)cc2[nH]c1=O

IC50 [3]: > 300000 nM
Compound: Cc1cc(C)c2[nH]c(=O)c(O)cc(=O)c2c1
